Results collected from several papers.
Protocols differ between the studies behind these lines.
Target: Aurora kinase C (AURKC, Homo sapiens, UniProt Q9UQB9)

COc1cc2ncnc(Nc3ccc(Oc4ccccc4)cc3C)c2cc1OC — inhibition (enzyme activity, inhibitor; 1 µM): 1%
CCC(=N\O)/C(C)=C/c1ccc(F)cc1 — remaining binding (cell-free assay, competition with immobilised ligand; 1 µM): 80%
COc1cc2nccc(Oc3ccc(NC(=O)c4c5n(n(-c6ccc(F)cc6)c4=O)CCCC5)cc3)c2cc1OC — inhibition (enzyme activity, inhibitor; 0.1 µM): 24%
Cc1ccc(NC(=O)c2ccc(C)c(C(F)(F)F)c2)cc1C#Cc1nn(C2CCC(O)CC2)c2ncnc(N)c12 (centres unmarked) — remaining signal (cell-free assay; 10 µM): 101%
Nc1ncnc2occ(-c3ccc(NC(=O)Nc4cc(C(F)(F)F)ccc4F)cc3)c12 — remaining signal (cell-free assay; 20 µM): 2.7%
O=C(NCc1ncc(C(F)(F)F)cc1Cl)c1ccc2c(c1)C1(CCS(=O)(=O)CC1)[C@@H](C1CC1)N2S(=O)(=O)c1ccc(F)cc1 — remaining binding (cell-free assay, competition with immobilised ligand; 1 µM): 80%
O=C(Nc1cnn(-c2csc(C(=O)NC3COC3)c2)c1)Nc1c(F)cccc1Cl — remaining activity (enzyme activity, inhibitor; 5 µM): 58.5%
Cc1ccc(C(=O)NCc2ccsc2)cc1C#Cc1cn(C(C)C)c2ncnc(N)c12 — activity vs control (enzyme activity, inhibitor; 1 µM): 81%
Cc1cnc(NC2CCOCC2)nc1-n1cnc(C(=O)NC(CN)c2cc(F)cc(Cl)c2)c1 (centres unmarked) — remaining activity (enzyme activity, inhibitor, radiometric; 1 µM): 67%
CNC(=O)c1cc(Oc2ccc(NC(=O)Nc3ccc(Cl)c(C(F)(F)F)c3)cc2)ccn1 — remaining signal (cell-free assay; 0.5 µM): 106%
CC(C)(C)c1nc(-c2cccc(NS(=O)(=O)c3c(F)cccc3F)c2F)c(-c2ccnc(N)n2)s1 — remaining activity (enzyme activity, inhibitor, radiometric; 1 µM): 92%
O=C1NC(=O)c2cc(Nc3ccc(F)cc3)c(Nc3ccc(F)cc3)cc21 — remaining signal (cell-free assay; 0.5 µM): 90.8%
CC1=C(C#N)[C@@H](c2ccc3[nH]nc(C)c3c2)C(C#N)=C(c2ccc(Cl)cc2)N1 — remaining binding (cell-free assay, competition with immobilised ligand; 1 µM): 100%
C=CC(=O)Nc1cc(Nc2nccc(Nc3cc(Cl)c(F)cc3C(C)(C)O)n2)c(OC)cc1N1CC[C@@H](N(C)C)C1 — inhibition (enzyme activity, inhibitor; 1 µM): 6%
CC(=O)N1CCC(c2ccc(C(=O)NC3=NCCN3)cc2C(F)(F)F)CC1 — remaining binding (cell-free assay, competition with immobilised ligand; 1 µM): 100%
CN1CC(Oc2cnc(C#N)cc2-c2ccn3nc(NC(=O)C4CC4)cc3c2)C1 — inhibition (enzyme activity, inhibitor; 1 µM): 3%
O=c1c2ccccc2[nH]c(=S)n1CCN1CCC(=C(c2ccc(F)cc2)c2ccc(F)cc2)CC1 — remaining activity (enzyme activity, inhibitor; 0.5 µM): 99.4%
O=C(NS(=O)(=O)c1ccc(NCC2CCOCC2)c([N+](=O)[O-])c1)c1ccc(N2CCN(Cc3ccc(C(F)(F)F)cc3-c3ccc(Cl)cc3)CC2)cc1Oc1cnc2[nH]ccc2c1 — remaining binding (cell-free assay, competition with immobilised ligand; 1 µM): 97%
CCN(CC)CCNC(=O)c1c(C)[nH]c(/C=C2\C(=O)Nc3ccc(Cl)cc32)c1C — remaining activity (enzyme activity, inhibitor; 0.5 µM): 74.7%
CCC(=O)N[C@@H]1CC[C@H](C(=O)N(C)c2ccc(-c3nc4ccccc4o3)cc2)C1 — remaining binding (cell-free assay, competition with immobilised ligand; 1 µM): 100%
